Laboratory results taken from paper PMC7194280 (Leukemia, 2018).
Where two headings read alike, the source gives them in different places.

Tests used:
MM.1S cells = assay type: in vivo
MM.1S BzR cells [1] = experiment: Btz re-sensitization of PI-resistant MM cells; assay type: cell-based; settings: screening hit, low micromolar E61
RPMI-8226 cells = experiment: Effect on dexamethasone activity in dexamethasone resistant cells; assay type: cell-based; settings: dexamethasone resistant RPMI-8226 cells
[2] = Stability against oxidative metabolism by human liver microsomes; assay type: in vitro ADME
MM.1S BzR cells [3] = experiment: NSG mouse xenotransplant model with MM.1S BzR cells; assay type: in vivo
Summary of the method: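 Mice implanted i.v. with PI-resistant MM.1S BzR cells; test compound at 50 mg/kg i.p. daily versus vehicle, from day 21 post-implant. Read-out: Kaplan–Meier survival. In a parallel cohort, mice were sacrificed on day 49 and % CD138+ cells in bone marrow biopsies was quantified (vehicle N=8, treated N=7), compared by t-test.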

MM cells [4] = experiment: Single-agent anti-MM cell viability; assay type: cell-based, human; settings: read-out: EC50, single-agent anti-MM activity; 24 h of exposure
Summary of the method: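 Myeloma cells were seeded at 3×10^4 cells/well and exposed to test compound alone. Viability was read by CellTiter-Glo luminescence (470 nm, 1-s integration), and EC50 was derived from dose–response curves.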

PDIA1 = PDIA1 (Homo sapiens, UniProt P07237); experiment: Insulin reduction assay; assay type: biochemical
PDIA1, sequence (P07237 18-508): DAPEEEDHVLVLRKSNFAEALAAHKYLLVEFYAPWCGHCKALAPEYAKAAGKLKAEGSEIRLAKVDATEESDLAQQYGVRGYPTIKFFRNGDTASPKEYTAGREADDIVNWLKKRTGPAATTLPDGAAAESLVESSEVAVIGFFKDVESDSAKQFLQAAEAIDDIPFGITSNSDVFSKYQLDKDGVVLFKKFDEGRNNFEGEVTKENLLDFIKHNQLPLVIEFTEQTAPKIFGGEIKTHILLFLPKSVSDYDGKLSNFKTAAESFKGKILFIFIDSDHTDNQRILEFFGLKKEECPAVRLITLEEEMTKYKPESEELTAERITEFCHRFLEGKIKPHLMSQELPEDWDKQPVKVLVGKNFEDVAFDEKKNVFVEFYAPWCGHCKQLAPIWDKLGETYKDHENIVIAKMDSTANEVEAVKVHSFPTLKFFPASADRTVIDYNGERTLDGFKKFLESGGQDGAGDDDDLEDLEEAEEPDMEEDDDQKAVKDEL
Summary of the method: (§1)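 The assay measured reductase activity of recombinant PDI family isoforms through insulin reduction, followed as insulin aggregation (turbidity) kinetic traces. A dose range of test compound was applied. IC50 values were extrapolated from 10-dose inhibition curves.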

normal cells = experiment: PI sensitization in normal cells; assay type: cell-based; settings: PBMCs, WBCs, MRC-5, Wi-38, HFF, MEF; Btz and Crflz
Summary of the method: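 Normal human PBMCs, lymphocytes, lung (MRC-5, Wi-38) and foreskin (HFF) fibroblasts, and mouse MEF fibroblasts were seeded at 3×10^4 cells/well. Cells received 8-dose Btz or Crflz curves with or without 5 µM test compound. Viability was measured by CellTiter-Glo luminescence. Fold change = PI EC50 without / EC50 with test compound; >1 denotes sensitization, <1 protection.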

MM.1S BzR cells [5] = experiment: Effect on lenalidomide or doxorubicin cytotoxicity; assay type: cell-based
20S proteasome = experiment: Chymotrypsin-like activity of the 20S proteasome; assay type: biochemical
PDIA4 = experiment: Insulin reduction assay; assay type: biochemical
Summary of the method: as §1

MM cells [6] = experiment: PI sensitization of MM cell lines; assay type: cell-based, human
PDIA3 = experiment: Insulin reduction assay; assay type: biochemical
Summary of the method: as §1

[7] = mouse, in vivo
[8] = Pharmacokinetics in CD-1 mice; assay type: in vivo, mouse
Summary of the method: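 CD-1 mice received a single dose of test compound, either i.v. at 2 mg/kg or p.o. at 5 mg/kg. Plasma drug concentrations were followed over 24 h by an optimized LC-MS method. Oral bioavailability and terminal half-life were derived from these plasma profiles.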

PDIA6 = experiment: Insulin reduction assay; assay type: biochemical
Summary of the method: as §1

TXNDC5 = experiment: Insulin reduction assay; assay type: biochemical
Summary of the method: as §1

[9] = Stability in serum, simulated gastric and intestinal fluids; assay type: in vitro ADME
Vk*MYC transgenic mice = experiment: Vk*MYC transgenic mouse model of MM; assay type: in vivo; settings: 2 mg/kg i.p. days 1, 3, 5 of each week for 2 weeks; three mice; P=0.0135
[10] = E64FC26 2 mg/kg i.p. 3 days/week, N=9

Compound: CC(C)C[C@H](NC(=O)[C@H](Cc1ccccc1)NC(=O)c1cnccn1)B(O)O [Btz, bortezomib, reference compound]
- increase in median survival over vehicle (MM.1S cells; Btz 0.25 mg/kg i.p. 2 days/week, E64FC26 2 mg/kg i.p. 3 days/week, N=8): 6 days

Compound: CCCCCCCCOC(=O)/C=C/c1ccc(O)c(O)c1 [E61, n-octyl caffeate]
- enhancement of Btz cytotoxicity (MM.1S BzR cells [1]): > 6 fold
- effect on dexamethasone activity (RPMI-8226 cells): no effect
- calculated intrinsic clearance in human liver microsomes [2]: 97.6 ± 6.0 µL/min/mg
- number of CD138+ MM cells in bone marrow (MM.1S BzR cells [3]; 50 mg/kg i.p. daily, sacrificed on day 49, P=0.007): significant reduction
- treated mice that never reached the survival endpoint (MM.1S BzR cells [3]; 50 mg/kg/day i.p.): 4 of the 11
- median survival (MM.1S BzR cells [3]; 50 mg/kg/day i.p., continuous dosing, vehicle 51 days): 62 days
- prolongation of median survival (MM.1S BzR cells [3]; 50 mg/kg/day i.p., continuous dosing, vs vehicle, N=11): 11 days
- tolerability (overt signs of distress, body weight) (MM.1S BzR cells [3]; continuous dosing for 40+ days, 50 mg/kg/day i.p.): well tolerated
- EC50 (MM cells [4]): 18300 nM
- IC50 in vitro (PDI assay, qualitative) (PDIA1): high micromolar
- enhancement of the cytotoxic effects of PIs in normal cells (normal cells): failed to enhance
- effect on lenalidomide or doxorubicin cytotoxicity (MM.1S BzR cells [5]): did not affect
- inhibition of chymotrypsin-like activity of the 20S proteasome (20S proteasome): did not inhibit

Compound: CCCCCCCC/C=C1\C=C(C(F)(F)F)c2cc(O)c(O)cc21 [E64FC26]
- inhibition of PDIA4 (qualitative) (PDIA4): inhibited
- potency relative to E61 in cellular models of PI sensitization (MM cells [6]): > 10 times
- concentrations highly synergistic with PIs (MM cells [6]; MM.1S BzR and U266 BzR cells, Btz): ≥ 200 nM
- average increase in PI sensitivity (MM cells [6]; cells treated with empirically determined EC10–20 of the PDI inhibitor): 6–7 fold
- calculated intrinsic clearance in human liver microsomes [2]: 6.22 ± 0.98 µL/min/mg
- EC50 (MM cells [4]): 590 nM
- potency relative to E61 as inhibitor of PDI activity in vitro (PDIA1): > 50 times
- IC50 (PDIA1; read-out: IC50 against PDIA1, insulin reduction assay): 1900 ± 100 nM
- inhibition of PDIA3 (qualitative) (PDIA3): inhibited
- blood serum chemistry markers (toxicology) [7]: mild thrombocytopenia and neutropenia
- oral bioavailabilty ([8]; p.o. 5 mg/kg, i.v. 2 mg/kg): 34%
- Cmax ([8]; read-out: maximum concentration (Cmax), single oral dose of 5 mg/kg, plasma): ~400 nM
- terminal half-life ([8]; single oral dose of 5 mg/kg): 9.5 h
- inhibition of PDIA6 (qualitative) (PDIA6): inhibited
- inhibition of TXNDC5 (qualitative) (TXNDC5): inhibited
- stability in serum, simulated gastric and intestinal fluids, and human liver microsomes compared to E61 [9]: increased stability
- average decrease in serum M-protein (Vk*MYC transgenic mice): 33 ± 7.9%
- increase in median survival over vehicle (MM.1S cells; [10]): 2 weeks
- increase in median survival over vehicle (percent) (MM.1S cells; [10]): 40%
- mice alive on day 36 (MM.1S cells; E64FC26 2 mg/kg i.p. 3 days/week, vehicle 0% (0/9)): 100%
- overt toxicity or body weight fluctuations (MM.1S cells; mouse, in vivo): No overt toxicity or body weight fluctuations

Compound: O=C(O)/C=C/c1ccc(O)c(O)c1 [caffeic acid, reference compound]
- enhancement of the sensitivity of MM cells to PIs (qualitative) (MM cells [6]): failed to enhance
- PDI reductase activity in vitro (qualitative) (PDIA1): no activity

Compound: PACMA 31 [reference compound]
- inhibition of PDIA4 (qualitative) (PDIA4): inhibited
- inhibition of PDIA3 (qualitative) (PDIA3): failed to inhibit
- inhibition of PDIA6 (qualitative) (PDIA6): inhibited
- inhibition of TXNDC5 (qualitative) (TXNDC5): inhibited
